Screens (PubChem BioAssay)
This excerpt belongs to a sample that is enriched for hits.
A1 inh = inhibitors of the anti-apoptotic protein A1, read as caspase activation; 330,000 tested, 0.066% active; caspase activation, % (concentration not given with the values); MEF A1-2A-BIM cells, Caspase-Glo 3/7 luminescence, 3 h; percent of clofoctol response, vehicle zero;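 active means over half of replicate activation scores above 10%, or exactly half above 10 with the replicate mean above 10; inconclusive means replicate mean below 10 yet half the replicates above 10; inactive means over half of replicates below 10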
UPR CHOP act = apoptotic UPR (CHOP) activation; AID 449763; activation, % at 10 µM; 330,000 tested, 0.34% active; CHO-CHOP luciferase reporter, luminescence; percent of tunicamycin response over DMSO baseline;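 active means at 10 µM dose, activation of 40% or more, normalized to positive control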;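 further: 100% = tunicamycin at 10 µg/mL and 0% = DMSO alone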
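Material: CHO-CHOP cells, stable luciferase reporter of PERK-eIF2a-CHOP signalling; quantity: 500 reporter cells seeded per well; buffer or medium: F12 medium containing 10% fetal bovine serum; compound: one dose, 10 µM in 0.5% DMSO; incubation: 6 h compound treatment, 37 °C; measured by: Steady-Glo luciferase luminescence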
XBP1 UPR activ = adaptive UPR (XBP1) activation | CHO-XBP1 luciferase reporter, IRE1-XBP1 UPR activation, luminescence; percent of tunicamycin response, DMSO as zero | activation, % at 20 µM | 330,000 tested, 0.33% active | AID 463104;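 active means versus positive control, 20 µM dose yields 30% or more activation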;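 further: 100% = tunicamycin at 10 µg/mL and 0% = DMSO only wells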
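Material – CHO cell line with stable XBP1 luciferase reporter · Buffer or medium – F12 plus 10% FBS · Compound – single point, 20 µM final compound, 1% DMSO · Schedule – 16-18 h cell attachment at 37 °C, then 6 h compound exposure · Signal – Steady-Glo luminescence read · Benchmarks – high control tunicamycin 10 µg/mL final, low control DMSO vehicle only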
CHOP inh = blocks CHOP induction under ER stress; CHO-K1 CHOP-promoter luciferase, tunicamycin-induced, 15-18 h; 220,000 tested, 3.8% active; inhibition, % at 10 µM;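 active means compounds that reduced the stress-induced luciferase reporter signal by more than about 70% of percent inhibition, limit read from the data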;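 further: 0% = tunicamycin plus vehicle and 100% = wells without tunicamycin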
CHOP confirm = confirmation of CHOP induction inhibitors; 2,100 tested, 45% active; CHO-CHOP promoter luciferase reporter, tunicamycin-induced, luminescence; shares compounds with CHOP inh; inhibition, % at 10 µM; AID 504437;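 active means mean of three repeat readings of reporter signal inhibition above a set limit, cut at about 70% in these data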;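 further: 0% = tunicamycin plus vehicle and 100% = wells lacking tunicamycin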
* marks the source's active call; other numbers are inactive results; ? = inconclusive; nt = no result given.

SMILES	A1 inh	UPR CHOP act	XBP1 UPR activ	CHOP inh	CHOP confirm
COc1ccc2c(c1)c(C)cc[n+]2Cc1ccccc1	0.9	-0.8	-0.4	nt	nt
COC(=O)C(C)n1cnc2c(nnn2Cc2ccc(Cl)cc2)c1=O (configuration not stated)	-0.3	0.8	0.3	8.3	nt
COc1ccc(N2C(=O)CC(Sc3nnc(-c4ccccc4)o3)C2=O)cc1 (configuration not stated)	0.0	-10.0	-6.7	108.8*	5.4
Cc1ccc(C(=O)Nc2cccc([N+](=O)[O-])c2)cc1S(=O)(=O)Nc1ccc(C(=O)O)cc1	-1.8	2.5	-0.3	12.1	nt
CCCCCN(C(=O)CCC(=O)OCc1ccc(C(C)(C)C)cc1)c1c(N)n(CCCC)c(=O)[nH]c1=O	-0.7	-1.9	-2.8	nt	nt
COC(=O)c1ccc2c(c1)C(C)(C)C(/C=C/c1ccccc1O)=[N+]2C	?	-8.6	-6.2	108.4*	120.3*
Clc1ccc(-n2nnc(-c3nccs3)n2)cc1Cl	-10.8	1.7	3.5	4.3	nt
C#CCOc1ccc(Cl)cc1/C=N/O	-0.4	0.3	2.1	18.0	nt
COc1ccc(C2=C/C(=C/c3cccnc3)C(=O)O2)cc1OC	0.5	0.3	0.3	104.6*	14.1
C=CCOC(=O)C1=C(C)NC(C)=C(C(=O)OCC=C)C1/C=C/c1ccccc1	-0.8	-0.1	-1.5	100.2*	104.9*
O=C(N/N=C/c1cccc2ccccc12)c1n[nH]c2c1CCCC2	-0.7	2.1	3.8	100.7*	8.7
CN(C)c1ncnc2sc(-c3ccccc3)cc12	-1.0	6.3	7.2	nt	nt
COc1ccc(/C=C2\SC(=S)N(CCCC(=O)Nc3ccc(O)cc3)C2=O)cc1	-0.9	-7.4	-1.9	99.3*	112.1*
CCn1c(C)cc(/C=C2/NC(=O)N(c3ccccc3)C2=O)c1C	0.0	7.5	4.5	13.3	nt
O=C(NC(c1ccccc1)c1c(O)ccc2ccccc12)c1ccccc1Cl (configuration not stated)	-0.1	0.4	-2.0	106.8*	125.4*
Cc1ccc2c(c1)cc(C(=O)N[C@@H](Cc1ccccc1)C(=O)O)n2C	-0.1	1.0	-1.4	nt	nt
C=CCc1cccc(OC)c1OCCOCCNCCO	-0.5	2.2	-1.0	6.7	nt
CC(/C=C1\SC(=O)N(CCCC(=O)O)C1=O)=C\c1ccccc1	-0.9	nt	nt	101.1*	110.1*
Cc1ccc(N=C2SC(C(=O)Nc3ccc(OC(F)(F)F)cc3)C(N)=C2C(=O)Nc2c(C)cc(C)cc2C)cc1 (configuration not stated)	1.6	nt	nt	105.1*	83.5*
CCCCCCn1c(N2CCC(C)CC2)nc2c1c(=O)[nH]c(=O)n2C	1.5	-1.3	8.6	100.1*	104.7*
O=C(OCn1ncc(Cl)c(Cl)c1=O)c1cccc(C(F)(F)F)c1	?	-10.9	-6.6	106.9*	120.1*
O=C(Nc1nc2ccccc2s1)c1cnccn1	-8.0	-0.9	-5.2	43.1	nt
COc1ccc2nc3ccccc3nc2c1NC(=O)c1ccc(Cl)cc1	0.2	1.2	0.6	-7.6	nt
Cc1nn(CC(=O)N2CCCc3ccccc32)c(C)c1[N+](=O)[O-]	0.2	-0.2	-1.4	-10.2	nt
CC(C)(C)C1CCC(OC(=O)c2cncc(Br)c2)CC1 (configuration not stated)	0.1	1.0	-0.7	6.3	nt
SMILES	A1 inh	UPR CHOP act	XBP1 UPR activ	CHOP inh	CHOP confirm
CCNC(=O)C/C(C)=N/NC(=O)C1CCCCC1	-0.1	-1.4	0.8	-0.4	nt
Cc1cc(C)cc(Cn2ncc(Cl)c(Cl)c2=O)c1	6.7*	nt	nt	105.9*	-31.1
Cc1cccc(NC(=O)/C(=C\c2ccc([N+](=O)[O-])o2)NC(=O)c2ccc(Cl)cc2)c1	1.7	nt	nt	101.1*	9.5
CC(C)(CO)N1CCN(C(=S)Nc2ccccc2)CC1	1.9	0.8	-7.0	-12.7	nt
O=C(NCc1ccccc1)C12CC3CC(CC(C3)C1)C2	0.1	-2.6	-0.3	43.2	nt
COc1cc(OC)c(N(C)S(=O)(=O)c2cccc(C(=O)OCC(=O)c3c[nH]c4ccccc34)c2)cc1Cl	0.3	2.9	-2.0	66.1	nt
